Measured values taken from ChEMBL document CHEMBL1938298, “Synthesis and characterization of [¹²⁵I]2-iodo N-[(S)-{(S)-1-methylpiperidin-2-yl}(phenyl)methyl]3-trifluoromethyl-benzamide as novel imaging probe for glycine transporter 1” (Bioorg Med Chem, 2011).
pIC50: −log10 of the molar value.

Key:
[1] = molecular target: T1, Sodium- and chloride-dependent glycine transporter 1 (Homo sapiens, UniProt P48067); assay: Inhibition of GlyT1 in human JAR cells assessed as inhibition of [3H]glycine uptake preincubated for 1 mins measured after 2 hrs by liquid scintillation counting; format: cell-based
T1 sequence (P48067 whole entry): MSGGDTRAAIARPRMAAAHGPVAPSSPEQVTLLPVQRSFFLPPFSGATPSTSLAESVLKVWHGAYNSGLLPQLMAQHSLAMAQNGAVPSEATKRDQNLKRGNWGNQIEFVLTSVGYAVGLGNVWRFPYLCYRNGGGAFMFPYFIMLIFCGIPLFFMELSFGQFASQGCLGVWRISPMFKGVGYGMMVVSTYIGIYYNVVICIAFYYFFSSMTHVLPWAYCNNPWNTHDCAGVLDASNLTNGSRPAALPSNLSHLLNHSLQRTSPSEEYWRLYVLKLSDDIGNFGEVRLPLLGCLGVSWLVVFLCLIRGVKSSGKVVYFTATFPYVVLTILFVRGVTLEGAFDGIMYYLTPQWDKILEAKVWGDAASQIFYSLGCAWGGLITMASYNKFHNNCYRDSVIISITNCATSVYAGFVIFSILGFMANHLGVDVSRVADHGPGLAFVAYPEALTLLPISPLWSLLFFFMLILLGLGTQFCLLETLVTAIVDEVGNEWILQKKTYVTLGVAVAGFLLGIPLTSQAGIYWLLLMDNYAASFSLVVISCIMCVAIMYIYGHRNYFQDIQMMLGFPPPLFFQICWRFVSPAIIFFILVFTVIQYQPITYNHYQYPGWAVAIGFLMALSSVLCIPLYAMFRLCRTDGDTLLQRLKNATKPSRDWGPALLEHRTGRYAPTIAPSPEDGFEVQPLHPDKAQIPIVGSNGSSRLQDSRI
Procedure, shortened: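 [3H]glycine (final 10 µM) was added for 2 h at room temperature; nonspecific uptake was defined with 10 mM glycine. Cells were lysed in NaOH and counted by liquid scintillation. IC50 values are from at least three measurements, mean ± SEM.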

[2] = molecular target: T1, Sodium- and chloride-dependent glycine transporter 1; assay: Inhibition of human GlyT1 expressed in CHO cells assessed as inhibition of [3H]glycine uptake preincubated for 1 mins measured after 2 hrs by liquid scintillation counting; format: cell-based

| pIC50 [1] | pIC50 [2] | SMILES |
| --- | --- | --- |
| 7.37 |  | O=C(N[C@@H](c1ccccc1)[C@@H]1CCCCN1)c1cccc(C(F)(F)F)c1I |
| 7.10 | 6.50 | O=C(N[C@@H](c1ccccc1)[C@@H]1CCCCN1)c1cccc(C(F)(F)F)c1Cl |
